Assays:
[1] = tested on: Feline infectious peritonitis virus; assay: Antiviral activity against FIPV infected in cat CRFK cells assessed as inhibition of virus-induced cytopathic effect after 4 days by colorimetric formazan-based MTS assay; format: functional, cell-based; conditions: Alphacoronavirus 1, CRFK, 96 h
[2] = Cytotoxicity against cat CRFK cells assessed as cell viability by colorimetric formazan-based MTS assay; parameters: species or system Felis catus; conditions: CRFK cells
Felid alphaherpesvirus 1 = assay: Antiviral activity against Feline herpesvirus infected in cat CRFK cells assessed as inhibition of virus-induced cytopathic effect after 4 days by colorimetric formazan-based MTS assay; format: functional, organism-based; conditions: Felid alphaherpesvirus 1, CRFK, 96 h
[3] = Inhibition of beta-hematin formation assessed as Ferriprotoporphyrin IX biomineralisation at 1 mg/ml after 24 hrs; format: functional
How it was run: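 Hemin chloride (0.5 mg/ml in DMSO) mixed with 0.5 M sodium acetate buffer pH 4.4 and drug or solvent control, incubated 37 °C for 24 h. Pellet washed with DMSO to remove unreacted hemin, dissolved in 0.1 N NaOH, absorbance read at 405 nm; percent inhibition relative to control. Highest concentration tested 1 mg/ml.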

Plasmodium falciparum [4] = assay: Antiplasmodial activity chloroquine-sensitive Plasmodium falciparum 3D7 infected in human A+ erythrocytes assessed as inhibition of [3H]-hypoxanthine incorporation after 24 hrs by scintillation counting; format: functional, organism-based
Plasmodium falciparum [5] = assay: Resistant factor, ratio of IC50 for chloroquine-resistant Plasmodium falciparum K1 to IC50 for chloroquine-sensitive Plasmodium falciparum 3D7; format: functional
How it was run: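 Resistance factor computed as IC50 against K1 divided by IC50 against 3D7, both from the [3H]hypoxanthine incorporation assay.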

Plasmodium falciparum [6] = assay: Antiplasmodial activity chloroquine-resistant Plasmodium falciparum K1 infected in human A+ erythrocytes assessed as inhibition of [3H]-hypoxanthine incorporation after 24 hrs by scintillation counting; format: functional, organism-based
[7] = tested on: Respiratory syncytial virus; assay: Antiviral activity against Respiratory syncytial virus infected in human HeLa cells assessed as inhibition of virus-induced cytopathogenicity after 4 days; format: functional, organism-based; conditions: 96 h
How it was run: (§1)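 Confluent HEL, Vero or HeLa monolayers were inoculated with 100 CCID50 of virus in the presence of varying concentrations of compound. Cytopathicity was scored when it reached completion in untreated, virus-infected control cultures.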

Punta Toro virus = assay: Antiviral activity against Punta Toro virus infected in african green monkey Vero cells assessed as inhibition of virus-induced cytopathogenicity after 4 days; format: functional, organism-based; conditions: 96 h; how it was run: as §1
Coxsackievirus B4 [8] = assay: Antiviral activity against Coxsackie virus B4 infected in african green monkey Vero cells assessed as inhibition of virus-induced cytopathogenicity after 4 days; format: functional, organism-based; conditions: Enterovirus B, 96 h; how it was run: as §1
[9] = Cytotoxicity against human HeLa cells assessed as minimum compound concentration required to causes microscopically detectable alteration of normal cell morphology; format: cell-based
How it was run: (§2)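 Confluent, non-proliferating cell cultures were exposed to the compounds. The endpoint was the minimum concentration producing a microscopically detectable alteration of normal cell morphology.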

Sindbis virus = assay: Antiviral activity against Sindbis virus infected in african green monkey Vero cells assessed as inhibition of virus-induced cytopathogenicity after 4 days; format: functional, organism-based; conditions: 96 h; how it was run: as §1
[10] = tested on: Vesicular stomatitis virus; assay: Antiviral activity against Vesicular stomatitis virus infected in HeLa cells assessed as inhibition of virus-induced cytopathogenicity after 4 days; format: functional, organism-based; conditions: 96 h
How it was run: (§3)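 Confluent HEL or HeLa monolayers infected with 100 CCID50 of virus in the presence of varying compound concentrations.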

Coxsackievirus B4 [11] = assay: Antiviral activity against Coxsackie virus B4 infected in human HeLa cells assessed as inhibition of virus-induced cytopathogenicity after 4 days; format: functional, organism-based; conditions: Enterovirus B, 96 h; how it was run: as §1
Human respirovirus 3 = assay: Antiviral activity against Parainfluenza-3 virus infected in african green monkey Vero cells assessed as inhibition of virus-induced cytopathogenicity after 4 days; format: functional, organism-based; conditions: Human respirovirus 3, Vero, 96 h; how it was run: as §1
[12] = Cytotoxicity against african green monkey Vero cells assessed as minimum compound concentration required to causes microscopically detectable alteration of normal cell morphology; format: cell-based; conditions: chlorocebus sabaeus; how it was run: as §2
[13] = tested on: Mammalian orthoreovirus 1; assay: Antiviral activity against Reovirus-1 infected in african green monkey Vero cells assessed as inhibition of virus-induced cytopathogenicity after 4 days; format: functional, organism-based; conditions: Mammalian orthoreovirus 1, Vero, 96 h; how it was run: as §1
Human alphaherpesvirus 3 = assay: Antiviral activity against […] expressing thymidine kinase infected in HEL cells assessed as reduction of virus plaque formation after 4 days; format: functional, cell-based; conditions: Human alphaherpesvirus 3, strain Oka vaccine, 96 h
[14] = tested on: Vesicular stomatitis virus; assay: Antiviral activity against Vesicular stomatitis virus infected in HEL cells assessed as inhibition of virus-induced cytopathogenicity after 4 days; format: functional, organism-based; conditions: 96 h; how it was run: as §3
HeLa = assay: Cytotoxicity against human HeLa cells assessed as cell viability by colorimetric formazan-based MTS assay
[15] = Cytotoxicity against human HEL cells assessed as minimum compound concentration required to causes microscopically detectable alteration of normal cell morphology; format: cell-based; how it was run: as §2
Influenza A virus [16] = assay: Antiviral activity against Influenza A virus H3N2 infected in MDCK cells assessed as reduction visual scoring of virus-induced cytopathogenicity after 4 days; format: functional, organism-based; conditions: 96 h
How it was run: (§4)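 MDCK monolayers infected with 100 CCID50 of influenza A (H1N1 or H3N2) or influenza B, with varying compound concentrations. Cytopathicity read when untreated infected controls reached complete CPE.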

[17] = Cytotoxicity against MDCK cells assessed as minimum compound concentration required to causes microscopically detectable alteration of normal cell morphology; format: cell-based, Canis lupus familiaris; conditions: dog; how it was run: as §2
Influenza B virus [18] = assay: Antiviral activity against Influenza B virus infected in MDCK cells assessed as inhibition of virus-induced cytopathogenicity after 4 days by colorimetric formazan-based MTS assay; format: functional, organism-based; conditions: 96 h
Influenza A virus [19] = assay: Antiviral activity against Influenza A virus H1N1 infected in MDCK cells assessed as inhibition of virus-induced cytopathogenicity after 4 days by colorimetric formazan-based MTS assay; format: functional, organism-based; conditions: 96 h
Influenza A virus [20] = assay: Antiviral activity against Influenza A virus H1N1 infected in MDCK cells assessed as reduction visual scoring of virus-induced cytopathogenicity after 4 days; format: functional, organism-based; conditions: 96 h; how it was run: as §4
MDCK = assay: Cytotoxicity against MDCK cells assessed as cell viability by colorimetric formazan-based MTS assay; parameters: species or system Canis lupus familiaris; conditions: dog, mdck
How it was run: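 Cytotoxicity on MDCK cells; 50% cytotoxic concentration from cell viability measured by colorimetric formazan-based MTS assay.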

Influenza B virus [21] = assay: Antiviral activity against Influenza B virus infected in MDCK cells assessed as reduction visual scoring of virus-induced cytopathogenicity after 4 days; format: functional, organism-based; conditions: 96 h; how it was run: as §4
Influenza A virus [22] = assay: Antiviral activity against Influenza A virus H3N2 infected in MDCK cells assessed as inhibition of virus-induced cytopathogenicity after 4 days by colorimetric formazan-based MTS assay; format: functional, organism-based; conditions: 96 h

**Q.** Which results are given for `N[C@H]1C(C(=O)O)=CC=C[C@@H]1O`?
**A.** EC50 [1]: 8.1 µg/mL; CC50 [2]: > 100 µg/mL; EC50 (Felid alphaherpesvirus 1): 5.2 µg/mL

**Q.** Which inhibition [3] does the source give for `CCOC(=O)c1c(C)nc(Nc2ccc(Nc3ccnc4cc(Cl)ccc34)cc2)nc1-c1ccccc1` here?
**A.** The inhibition was 100%.

**Q.** And the IC50 (Plasmodium falciparum [4])?
**A.** The IC50 was 0.644 µM.

**Q.** And the “Ratio IC50” value (Plasmodium falciparum [5])?
**A.** Its value is 9.6.

**Q.** And the IC50 (Plasmodium falciparum [6])?
**A.** The IC50 was 6.19 µM.

**Q.** Which EC50 [7] does the source give for `Nc1ncnc2c1ncn2C[C@H](O)CO` [(S)-DHPA] here?
**A.** The EC50 was 6 µM.

**Q.** And the EC50 (Punta Toro virus)?
**A.** The EC50 was over 250 µM.

**Q.** And the EC50 (Coxsackievirus B4 [8])?
**A.** The EC50 was over 250 µM.

**Q.** And the MCC [9]?
**A.** The MCC was over 250 µM.

**Q.** And the EC50 (Sindbis virus)?
**A.** Its EC50 is over 250 µM.

**Q.** And the EC50 [10]?
**A.** The EC50 was 22 µM.

**Q.** And the EC50 (Coxsackievirus B4 [11])?
**A.** The EC50 was 29 µM.

**Q.** What about the EC50 (Human respirovirus 3) of the same compound?
**A.** Its EC50 is over 250 µM.

**Q.** And the MCC [12]?
**A.** The MCC was over 250 µM.

**Q.** What about the EC50 [13] of the same compound?
**A.** The EC50 was 250 µM.

**Q.** What does the source list for `O=c1[nH]c(=O)n([C@H]2C[C@H](O)[C@@H](CO)O2)cc1/C=C/Br` [BRIVUDINE]?
**A.** EC50 (Human alphaherpesvirus 3): 0.019 µM; EC50 [14]: > 250 µM; CC50 (HeLa): 362 µM; MCC [15]: > 250 µM

**Q.** What does the source list for `CCOC(=O)c1c(C)nc(NCCCCCCCCCCNc2ccnc3cc(Cl)ccc23)nc1-c1ccccc1`?
**A.** IC50 (Plasmodium falciparum [4]): 1.78 µM; Ratio IC50 (Plasmodium falciparum [5]): 0.2744; IC50 (Plasmodium falciparum [6]): 0.488 µM

**Q.** What does the source list for `Nc1nc(O)c2ncn(COC(CO)CO)c2n1` [GANCICLOVIR]?
**A.** EC50 [1]: > 100 µM; CC50 [2]: > 100 µM; EC50 [14]: > 100 µM; CC50 (HeLa): 222 µM; MCC [15]: > 100 µM; EC50 (Felid alphaherpesvirus 1): 4.1 µM

**Q.** For `CCOC(=O)c1c(C)nc(Nc2ccccc2Nc2ccnc3cc(Cl)ccc23)nc1-c1ccccc1`, which inhibition [3] is on record?
**A.** The inhibition was 53%.

**Q.** And the IC50 (Plasmodium falciparum [4])?
**A.** The IC50 was 14.8 µM.

**Q.** What about the “Ratio IC50” value (Plasmodium falciparum [5]) of the same compound?
**A.** The value was 1.842.

**Q.** What about the IC50 (Plasmodium falciparum [6]) of the same compound?
**A.** The IC50 was 27.3 µM.

**Q.** Which results are given for `NC12CC3CC(CC(C3)C1)C2` [AMANTADINE]?
**A.** EC50 (Influenza A virus [16]): 5 µM; MCC [17]: > 200 µM; EC50 (Influenza B virus [18]): > 200 µM; EC50 (Influenza A virus [19]): 154 µM; EC50 (Influenza A virus [20]): 89 µM; CC50 (MDCK): > 200 µM; EC50 (Influenza B virus [21]): > 200 µM; EC50 (Influenza A virus [22]): 4.1 µM

**Q.** Which results are given for `CCOC(=O)c1c(C)nc(NCCCC(C)CNc2ccnc3cc(Cl)ccc23)nc1-c1ccccc1` (configuration not stated)?
**A.** IC50 (Plasmodium falciparum [4]): 0.287 µM; Ratio IC50 (Plasmodium falciparum [5]): 3; IC50 (Plasmodium falciparum [6]): 0.86 µM

**Q.** With `CC(=O)N[C@H]1[C@@H](OP(=O)(O)OP(=O)(O)OC[C@H]2O[C@@H](n3ccc(=O)[nH]c3=O)[C@H](O)[C@@H]2O)O[C@H](CO)[C@@H](O)[C@@H]1O[C@@](C)(OP(=O)(O)O)C(=O)O` as the compound, how does the EC50 [1] read?
**A.** Its EC50 is 1.5 µg/mL.

**Q.** What about the CC50 [2] of the same compound?
**A.** Its CC50 is 15.8 µg/mL.

**Q.** And the EC50 (Felid alphaherpesvirus 1)?
**A.** The EC50 was 0.8 µg/mL.

**Q.** Which results are given for `CCOC(=O)c1c(C)nc(NCCCCCCCNc2ccnc3cc(Cl)ccc23)nc1-c1ccccc1`?
**A.** inhibition [3]: 89%; IC50 (Plasmodium falciparum [4]): 1.13 µM; Ratio IC50 (Plasmodium falciparum [5]): 0.544; IC50 (Plasmodium falciparum [6]): 0.618 µM
